For the first assay, the system named is SW-620. Kind of assay: Cytotoxicity against human SW620 cells after 72 hrs. Format: functional. The procedure, abridged: (§1)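 Cells seeded at 2.5×10^4 cells/mL (150 μL per well) and preincubated ~24 h at 37 °C, 5% CO₂. Compounds dissolved at 1.0 mg/mL in MeOH (stock), 50 μL added, then serially diluted 4-fold for eight concentrations. After 72 h further incubation, cells fixed with HBSS–formaldehyde–water (1:1:8) for 10 min. Stained with 0.0075% crystal violet for 15 min. Concentration giving total cell kill (IC100) read.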
With `CC1CCC(=O)O[C@@]23C(=O)N[C@@H](Cc4ccccc4)[C@@H]2[C@H](C)[C@@]2(C)O[C@H]2[C@@H]3/C=C/CC(C)(O)C1=O` (stereo partly specified), the IC100 worked out at 62.5 µg/mL.
Consider `C[C@H]1C/C=C/[C@H]2[C@@H]3O[C@]3(C)[C@@H](C)[C@H]3[C@H](Cc4ccccc4)NC(=O)[C@]32OC(=O)O/C=C/[C@@](C)(O)C1=O` [CYTOCHALASIN E], for which the IC100 turned out to be 0.977 µg/mL.
Same read-out and setting: the result for `CC1/C=C/C(=O)O[C@@]23C(=O)N[C@@H](Cc4ccccc4)[C@@H]2[C@H](C)[C@@]2(C)O[C@H]2[C@@H]3/C=C/CC(C)C1O` (stereo partly specified) reads 15.6 µg/mL.

In the next assay the test system is HCT-116. Kind of assay: Cytotoxicity against human HCT116 cells after 72 hrs. Type of assay: functional. The procedure, abridged:
as §1
On to `CC1CCC(=O)O[C@@]23C(=O)N[C@@H](Cc4ccccc4)[C@@H]2[C@H](C)[C@@]2(C)O[C@H]2[C@@H]3/C=C/CC(C)(O)C1=O` (stereo partly specified), for which the IC100 worked out at 15.6 µg/mL.
`C[C@H]1C/C=C/[C@H]2[C@@H]3O[C@]3(C)[C@@H](C)[C@H]3[C@H](Cc4ccccc4)NC(=O)[C@]32OC(=O)O/C=C/[C@@](C)(O)C1=O` [CYTOCHALASIN E] registered an IC100 of 0.244 µg/mL.
On the same count and under the same terms, the result for `CC1/C=C/C(=O)O[C@@]23C(=O)N[C@@H](Cc4ccccc4)[C@@H]2[C@H](C)[C@@]2(C)O[C@H]2[C@@H]3/C=C/CC(C)C1O` (stereo partly specified) reads 3.91 µg/mL.
Still for that read-out and setting: the result for `CC1CCC(=O)O[C@@]23C(=O)N[C@@H](Cc4ccccc4)[C@@H]2[C@H](C)[C@@]2(C)O[C@H]2[C@@H]3/C=C/CC(CO)C1=O` (stereo partly specified) reads 15.6 µg/mL.

Tested on in the next assay: not listed separately
Kind of assay: Cytotoxicity against human A2780S cells after 72 hrs. Type of assay: functional, A2780. In outline:
as §1
For the compound `CC1CCC(=O)O[C@@]23C(=O)N[C@@H](Cc4ccccc4)[C@@H]2[C@H](C)[C@@]2(C)O[C@H]2[C@@H]3/C=C/CC(C)(O)C1=O` (stereo partly specified), the IC100 came to 15.6 µg/mL.
Same read-out and setting: the result for `C[C@H]1C/C=C/[C@H]2[C@@H]3O[C@]3(C)[C@@H](C)[C@H]3[C@H](Cc4ccccc4)NC(=O)[C@]32OC(=O)O/C=C/[C@@](C)(O)C1=O` [CYTOCHALASIN E] reads under 0.0153 µg/mL.
On the same count and under the same terms, as for `CC1/C=C/C(=O)O[C@@]23C(=O)N[C@@H](Cc4ccccc4)[C@@H]2[C@H](C)[C@@]2(C)O[C@H]2[C@@H]3/C=C/CC(C)C1O` (stereo partly specified), the figure is 3.91 µg/mL.
`CC1CCC(=O)O[C@@]23C(=O)N[C@@H](Cc4ccccc4)[C@@H]2[C@H](C)[C@@]2(C)O[C@H]2[C@@H]3/C=C/CC(CO)C1=O` (stereo partly specified) registered an IC100 of 3.91 µg/mL.
